pIC50: −log10 of the molar value. Activity calls are given as the source filed them. No cut-off for these calls is given here.

The subject of one assay is RAW. Kind of assay: Inhibition of nitric oxide production in IFN-gamma stimulated RAW 264.7 cells. Conditions: Mus musculus. The assay is classed as functional, cell-based.
For another assay, the system named is Mus musculus. Kind of assay: Antiinflammatory activity in CD1 mouse at 2 uM, po. It is filed as functional, organism-based. Summed up:
(§1)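 Male CD-1 mice, 3 per group, were given a single oral gavage of 2 μmole triterpenoid in DMSO. The read-out was heme oxygenase-1 (HO-1) induction in the liver.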

Assay [1] deals with T1, Heme oxygenase 1 (Mus musculus) (UniProt P14901).
T1 sequence (whole entry): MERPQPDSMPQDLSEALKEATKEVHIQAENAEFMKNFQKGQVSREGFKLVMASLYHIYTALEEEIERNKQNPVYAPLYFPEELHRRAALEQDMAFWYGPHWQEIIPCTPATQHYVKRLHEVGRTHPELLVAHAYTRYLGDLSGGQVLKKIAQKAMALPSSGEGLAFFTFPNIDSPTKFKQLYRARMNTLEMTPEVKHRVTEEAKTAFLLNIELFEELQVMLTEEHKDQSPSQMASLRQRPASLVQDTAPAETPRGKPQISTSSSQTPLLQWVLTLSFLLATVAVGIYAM
Kind of assay: Induction of liver HO1 in CD1 mouse at 2 uM, po after 6 hrs. It is filed as organism-based. Summed up: as §1

On to `C=C(C)[C@@H]1CC[C@]2(C(N)=O)CC[C@]3(C)C(CC[C@@H]4[C@@]5(C)C=C(C#N)C(=O)C(C)(C)[C@@H]5CC[C@]43C)[C@@H]12` (stereo partly drawn), for which the pIC50 in the assay with RAW was 7.52.
Still for that read-out and setting: under `C=C(C)[C@@H]1CC[C@]2(C(=O)OC)CC[C@]3(C)C(CC[C@@H]4[C@@]5(C)C=C(C#N)C(=O)C(C)(C)[C@@H]5CC[C@]43C)[C@@H]12` (stereo partly drawn) stands 7.52.
On the same count and under the same terms, for `C=C(CO)[C@@H]1CC[C@]2(C(=O)OC)CC[C@]3(C)C(CC[C@@H]4[C@@]5(C)C=C(C(=O)O)C(=O)C(C)(C)[C@@H]5CC[C@]43C)[C@@H]12` (stereo partly drawn) the value was 6.05.
With `C=C(C)[C@@H]1CC[C@]2(C(=O)OCC)CC[C@]3(C)C(CC[C@@H]4[C@@]5(C)C=C(C#N)C(=O)C(C)(C)[C@@H]5CC[C@]43C)[C@@H]12` (stereo partly drawn), in the assay with RAW, the pIC50 is 7.70.
Still for that read-out and setting: under `C=C(C)[C@@H]1CC[C@]2(C(=O)N(C)C)CC[C@]3(C)C(CC[C@@H]4[C@@]5(C)C=C(C#N)C(=O)C(C)(C)[C@@H]5CC[C@]43C)[C@@H]12` (stereo partly drawn) stands 7.52; under `C=C(C)[C@@H]1CC[C@]2(C(=O)OC)CC[C@]3(C)C(CC[C@@H]4[C@@]5(C)C=C(C(=O)OC)C(=O)C(C)(C)[C@@H]5CC[C@]43C)[C@@H]12` (stereo partly drawn), 6.22.
Same read-out and setting: under `C=C(C)[C@@H]1CC[C@]2(C(=O)O)CC[C@]3(C)C(CC[C@@H]4[C@@]5(C)C=C(C#N)C(=O)C(C)(C)[C@@H]5CC[C@]43C)[C@@H]12` (stereo partly drawn) stands 6.70.
In the case of `C=C(C)[C@@H]1CC[C@]2(C(=O)O)CC[C@]3(C)[C@H](CC[C@@H]4[C@@]5(C)CC[C@H](O)C(C)(C)[C@@H]5CC[C@]43C)[C@@H]12`, the result with RAW was inactive.
Consider `C=C(CF)[C@@H]1CC[C@]2(C(=O)OC)CC[C@]3(C)C(CC[C@@H]4[C@@]5(C)C=C(C(=O)O)C(=O)C(C)(C)[C@@H]5CC[C@]43C)[C@@H]12` (stereo partly drawn), for which the pIC50 with RAW was 6.52.
`C=C(C)[C@@H]1CC[C@]2(C(=O)NC)CC[C@]3(C)C(CC[C@@H]4[C@@]5(C)C=C(C#N)C(=O)C(C)(C)[C@@H]5CC[C@]43C)[C@@H]12` (stereo partly drawn) showed a pIC50 with RAW of 7.30.
Same read-out and setting: for `C=C(CO)[C@@H]1CC[C@]2(C(=O)OC)CC[C@]3(C)C(CC[C@@H]4[C@@]5(C)C=C(C(=O)OC)C(=O)C(C)(C)[C@@H]5CC[C@]43C)[C@@H]12` (stereo partly drawn) the value was 6.00.
The same measure, in the same setting: under `C=C(C)[C@@H]1CC[C@]2(C(=O)OC)CC[C@]3(C)C(CC[C@@H]4[C@@]5(C)C=C(C(=O)O)C(=O)C(C)(C)[C@@H]5CC[C@]43C)[C@@H]12` (stereo partly drawn) stands 6.52; under `C=C(C)[C@@H]1CC[C@]2(C(=O)n3ccnc3CC)CC[C@]3(C)C(CC[C@@H]4[C@@]5(C)C=C(C#N)C(=O)C(C)(C)[C@@H]5CC[C@]43C)[C@@H]12` (stereo partly drawn), 7.52.
For the compound `C=C(C)[C@@H]1CC[C@]2(C(=O)n3ccnc3)CC[C@]3(C)C(CC[C@@H]4[C@@]5(C)C=C(C#N)C(=O)C(C)(C)[C@@H]5CC[C@]43C)[C@@H]12` (stereo partly drawn), the outcome (in the assay with Mus musculus; in assay [1]) was Active. In addition, the pIC50 in the assay on RAW was 7.52.
In turn, `C=C(C)[C@@H]1CC[C@]2(C(=O)n3ccnc3C)CC[C@]3(C)C(CC[C@@H]4[C@@]5(C)C=C(C#N)C(=O)C(C)(C)[C@@H]5CC[C@]43C)[C@@H]12` (stereo partly drawn) gave a pIC50 in the assay on RAW of 7.30.
The same measure, in the same setting: under `C=C(CF)[C@@H]1CC[C@]2(C(=O)OC)CC[C@]3(C)C(CC[C@@H]4[C@@]5(C)C=C(C(=O)OC)C(=O)C(C)(C)[C@@H]5CC[C@]43C)[C@@H]12` (stereo partly drawn) stands 6.52.

In general, pIC50 refers to −log10 of the IC50, conventionally taken in molar units. A lower pIC50 goes with a large IC50.

Source of the values: ChEMBL document CHEMBL1145300, “Design, synthesis, and anti-inflammatory activity both in vitro and in vivo of new betulinic acid analogues having an enone functionality in ring A” (Bioorg Med Chem Lett, 2006).
